One data set deals with HT-29 cancer cells. The experiment in a line: MTT cytotoxicity assay, HT-29. Type of data set: cell-based. As to conditions: Homo sapiens, HT-29, 72 h, read-out: IC50 HT-29 Colon. In a few lines: (§1)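 Cells grown as monolayers in DMEM with 4.5 g glucose, 10% FBS and 1% penicillin/streptomycin. Seeded cells exposed for 72 h to several concentrations of test compound (0.1–100 μM), then given MTT for 4 h. Formazan dissolved in DMSO; absorbance read at 570 nm. IC50 taken as the mean of three independent experiments in triplicate; 100 μM cut-off.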

For the next data set, the system named is HEK293/pcDNA3.1. The experiment in a line: MTT cytotoxicity assay, HEK293/pcDNA3.1. It counts as cell-based, human. The settings on record: for IC50: Homo sapiens, HEK293, 72 h, read-out: IC50 HEK293/pcDNA.3.1 Normal; for significant cytotoxicity in human embryonic kidney cells: at a concentration of less than 50 μM. A digest of the protocol: as §1
Data set [1] has as its system mouse fibroblast (NIH/3T3). The experiment in a line: MTT cytotoxicity assay, NIH/3T3. It counts as cell-based. The settings on record: NIH3T3, 72 h, read-out: IC50 3T3 Normal. A digest of the protocol:
as §1

In a further data set the test system is DU-145 cells. The experiment in a line: MTT cytotoxicity assay, DU-145. Type of data set: cell-based. The settings on record: Homo sapiens, DU-145, 72 h, read-out: IC50 DU-145 Prostate. In a few lines:
as §1

Another data set relates to HCT-116. The experiment in a line: MTT cytotoxicity assay, HCT-116. It counts as cell-based. The settings on record: Homo sapiens, HCT-116, 72 h, read-out: IC50 HCT-116 Colon. A digest of the protocol:
as §1

Data set [2] deals with A2780 cells. The experiment in a line: Nuclear condensation-based apoptosis assay. It counts as cell-based. The settings on record: 5, 10, or 20 μM at 24 and 48 h.
The subject of data set [3] is A2780 cells. The data set is described as follows: Colony formation assay. It counts as cell-based. As to conditions: 10 or 20 μM, incubated 24 hrs, colonies over 2 weeks. In a few lines: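 A2780 cells exposed to vehicle (0 μM) or test compound (10 or 20 μM) for 24 h, then reseeded at very low density in six-well plates and grown 2 weeks. Colonies fixed, stained and counted under a microscope; colony formation rate calculated. Repeated independently in triplicate.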

In data set [4] the test system is A2780 cells. The data set is described as follows: Annexin V based apoptosis assay. Type of data set: cell-based. As to conditions: 24 h; for Q1 (flow cytometry quadrant): control Q1 94.1%; for Q2 (flow cytometry quadrant, apoptosis): control Q2 5.87 %.

Regarding `COc1ccc2nc(Cl)c(C=C3C(=O)Nc4ccccc43)cc2c1` [LM04, 3-((2-chloro-6-methoxyquinolin-3-yl)methylene)indolin-2-one], the IC50 in the data set with HT-29 cancer cells was over 100 µM; in the data set on HEK293/pcDNA3.1, 39.9 µM; in data set [1], over 100 µM; in the data set with DU-145 cells, 47.2 µM; with HCT-116, 60.9 µM. Moreover, in the data set on HEK293/pcDNA3.1, the “significant cytotoxicity in human embryonic kidney cells” value is on record as “produced significant cytotoxicity”.
For the molecule `O=C1Nc2ccccc2C1=Cc1cc2ccccc2nc1Cl` [LM01, 3-((2-chloroquinolin-3-yl)methylene)indolin-2-one], the IC50 in the data set on HT-29 cancer cells was over 100 µM; with HEK293/pcDNA3.1, 64.5 µM; in data set [1], over 100 µM; in the data set with DU-145 cells it was 77.5 µM; with HCT-116 it was over 100 µM.
For `O=C1Nc2ccccc2C1=Cc1cc2cc(Cl)ccc2nc1Cl` [LM08, 3-((2,6-dichloroquinolin-3-yl)methylene)indolin-2-one], the IC50 in the data set on HT-29 cancer cells is over 100 µM; in the data set on HEK293/pcDNA3.1, 64.3 µM; in data set [1], over 100 µM; with DU-145 cells, 91.2 µM; in the data set with HCT-116, 77.8 µM. For the same molecule, the “nuclear morphology of A2780 cells (DAPI staining)” value in the data set on A2780 cells [2] is “nuclear condensation”. The “colony formation of A2780 cells” value in the data set on A2780 cells [3] is “significantly inhibited”. The “Q1 (flow cytometry quadrant)” value in the data set on A2780 cells [4] (10 μM) is given as 64.8%; with A2780 cells [4] (20 μM) it was 61.5%. Besides, the results for the “Q2 (flow cytometry quadrant, apoptosis)” value with A2780 cells [4] (10 μM) and with A2780 cells [4] (20 μM) were 34.6% and 36.9%, respectively.
Turning to `COc1cccc2cc(C=C3C(=O)Nc4ccccc43)c(Cl)nc12` [LM07, 3-((2-chloro-8-methoxyquinolin-3-yl)methylene)indolin-2-one], the IC50 was over 100 µM with HT-29 cancer cells; 80.8 µM in the data set on HEK293/pcDNA3.1; over 100 µM in data set [1]; 11 µM with DU-145 cells; over 100 µM with HCT-116.
In the case of `COc1ccc2cc(C=C3C(=O)Nc4ccccc43)c(Cl)nc2c1` [LM05, 3-((2-chloro-7-methoxyquinolin-3-yl)methylene)indolin-2-one], the IC50 was over 100 µM in the data set with HT-29 cancer cells; over 100 µM with HEK293/pcDNA3.1; over 100 µM in data set [1]; over 100 µM with DU-145 cells; 56.2 µM in the data set with HCT-116.
With `O=C1Nc2ccccc2C1=Cc1cc2ccc3ccccc3c2nc1Cl` [LM11, 3-((2-chlorobenzo[h]quinolin-3-yl)methylene)indolin-2-one], the IC50 in the data set on HT-29 cancer cells is over 100 µM; with HEK293/pcDNA3.1 it was 75.3 µM; in data set [1] it was over 100 µM; in the data set with DU-145 cells, 95.7 µM; in the data set with HCT-116, over 100 µM.
For `Cc1cc2cc(C=C3C(=O)Nc4ccccc43)c(Cl)nc2cc1C` [LM03, 3-((2-chloro-6,7-dimethylquinolin-3-yl)methylene)indolin-2-one], the IC50 in the data set with HT-29 cancer cells was over 100 µM; in the data set with HEK293/pcDNA3.1 it was 97.4 µM; in data set [1], over 100 µM; in the data set on DU-145 cells, over 100 µM; with HCT-116, over 100 µM.
In the case of `O=C1Nc2ccccc2C1=Cc1cc2cc(Br)ccc2nc1Cl` [LM10, 3-((6-bromo-2-chloroquinolin-3-yl)methylene)indolin-2-one], the IC50 is over 100 µM in the data set on HT-29 cancer cells; 50.5 µM in the data set on HEK293/pcDNA3.1; over 100 µM in data set [1]; over 100 µM in the data set on DU-145 cells; 41.3 µM in the data set with HCT-116. In addition, the “significant cytotoxicity in human embryonic kidney cells” value in the data set on HEK293/pcDNA3.1 is listed as “produced significant cytotoxicity”.
Take `Cc1ccc2nc(Cl)c(C=C3C(=O)Nc4ccccc43)cc2c1` [LM02, 3-((2-chloro-6-methylquinolin-3-yl)methylene)indolin-2-one]: the IC50 was over 100 µM in the data set with HT-29 cancer cells; 73.4 µM in the data set with HEK293/pcDNA3.1; over 100 µM in data set [1]; over 100 µM in the data set on DU-145 cells; 52.1 µM in the data set with HCT-116.
On to `COc1cc2cc(C=C3C(=O)Nc4ccccc43)c(Cl)nc2cc1OC` [LM06, 3-((2-chloro-6,7-dimethoxyquinolin-3-yl)methylene)indolin-2-one], for which the IC50 in the data set with HT-29 cancer cells was over 100 µM; with HEK293/pcDNA3.1 it was over 100 µM; in data set [1] it was over 100 µM; in the data set on DU-145 cells it was over 100 µM; with HCT-116, 75 µM.
Turning to `O=C1Nc2ccccc2C1=Cc1cc2ccc(Cl)cc2nc1Cl` [LM09, 3-((2,7-dichloroquinolin-3-yl)methylene)indolin-2-one], the IC50 is over 100 µM in the data set with HT-29 cancer cells; 63.2 µM with HEK293/pcDNA3.1; over 100 µM in data set [1]; 54.9 µM with DU-145 cells; 75.2 µM in the data set with HCT-116.
